Test results: ChEMBL document CHEMBL1146900, “New opioid designed multiple ligand from Dmt-Tic and morphinan pharmacophores” (J Med Chem, 2006)
Activity calls are given as the source filed them. The calls are words filed in the database; no cut-off is given here. Non-standard residues stand in square brackets, D forms with d. Residues, ends and D or L forms follow the SMILES beside them. Dmt = Cc1cc(O)cc(C)c1C[C@H](N)C(=O)O; Tic = O=C(O)[C@@H]1Cc2ccccc2CN1; βAla = NCCC(=O)O

What was measured:
[1] = target: Opioid receptors; mu & delta (Homo sapiens) (UniProt P41143+P35372); test: Selectivity for delta opioid receptor over mu opioid receptor; type: protein assay
Chain of Opioid receptors; mu & delta (Homo sapiens) (P35372 whole entry, looked up): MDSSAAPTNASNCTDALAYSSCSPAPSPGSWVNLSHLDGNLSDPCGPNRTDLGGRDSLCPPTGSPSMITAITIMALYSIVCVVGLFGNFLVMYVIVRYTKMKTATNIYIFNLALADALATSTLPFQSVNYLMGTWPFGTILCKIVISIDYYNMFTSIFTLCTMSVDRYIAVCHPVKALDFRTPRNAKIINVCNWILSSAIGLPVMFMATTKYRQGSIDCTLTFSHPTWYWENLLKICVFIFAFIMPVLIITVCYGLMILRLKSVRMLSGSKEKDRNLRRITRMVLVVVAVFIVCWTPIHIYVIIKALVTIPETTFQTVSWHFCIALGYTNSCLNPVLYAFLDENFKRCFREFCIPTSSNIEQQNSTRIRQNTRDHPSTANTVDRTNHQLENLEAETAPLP
Chain of Opioid receptors; mu & delta (Homo sapiens) (P41143 whole entry, looked up): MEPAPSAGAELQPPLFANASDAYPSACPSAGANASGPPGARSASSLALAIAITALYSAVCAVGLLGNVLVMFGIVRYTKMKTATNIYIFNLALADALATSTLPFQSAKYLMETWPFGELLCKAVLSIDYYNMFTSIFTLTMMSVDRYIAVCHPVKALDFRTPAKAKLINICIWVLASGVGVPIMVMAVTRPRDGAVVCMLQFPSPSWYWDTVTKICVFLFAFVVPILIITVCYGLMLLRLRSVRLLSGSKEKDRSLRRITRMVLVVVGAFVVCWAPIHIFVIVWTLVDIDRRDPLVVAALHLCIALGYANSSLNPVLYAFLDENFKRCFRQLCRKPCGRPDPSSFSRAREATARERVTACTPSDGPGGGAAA
Procedure, shortened: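 Competition binding to membranes of CHO cells stably expressing human μ or δ opioid receptors, each receptor in separate membranes. Selectivity comes from comparing the affinities at the two receptors.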

[2] = target: T1, Delta-type opioid receptor (Homo sapiens, UniProt P41143); test: Displacement of [3H]naltrindole from human delta opioid receptor expressed in CHO cells; type: cell-based
T1 sequence (P41143 whole entry): as the sequence (P41143 whole entry, looked up) above

[3] = target: T2, Kappa-type opioid receptor (Homo sapiens, UniProt P41145); test: Antagonist activity against human kappa opioid receptor expressed in CHO cells assessed as inhibition of U50488-stimulated [35S]GTPgammaS binding; type: functional, cell-based
T2 sequence (P41145 whole entry): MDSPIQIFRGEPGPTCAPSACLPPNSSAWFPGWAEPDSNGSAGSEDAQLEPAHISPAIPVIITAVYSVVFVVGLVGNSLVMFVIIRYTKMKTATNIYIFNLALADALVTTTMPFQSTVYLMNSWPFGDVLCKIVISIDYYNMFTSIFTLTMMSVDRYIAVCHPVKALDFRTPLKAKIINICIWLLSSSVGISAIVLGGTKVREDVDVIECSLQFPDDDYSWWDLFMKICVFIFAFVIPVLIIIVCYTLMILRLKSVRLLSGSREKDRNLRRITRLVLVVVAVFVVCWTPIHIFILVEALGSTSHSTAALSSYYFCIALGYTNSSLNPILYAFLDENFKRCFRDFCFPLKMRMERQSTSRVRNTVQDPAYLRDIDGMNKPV
Procedure, shortened: (§1)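 CHO membranes stably expressing a single human opioid receptor were incubated with agonist plus varying compound concentrations, and [35S]GTPγS binding was measured. Agonists: μ, DAMGO 200 nM; δ, SNC-80 100 nM; κ, U50,488 100 nM. Imax is the maximal percent inhibition of agonist-stimulated binding.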

[4] = target: T2, Kappa-type opioid receptor; test: Inhibition of [3H]U-69593 binding to human kappa opioid receptor expressed in CHO cells at 10 uM; type: cell-based
[5] = target: T1, Delta-type opioid receptor; test: Agonist activity at human delta opioid receptor expressed in CHO cells assessed as stimulation of [35S]GTP-gamma-S binding; type: functional, cell-based
Procedure, shortened: (§2)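 Membranes from CHO cells stably expressing only the human μ, δ or κ opioid receptor were incubated with various concentrations of compound, and stimulation of [35S]GTPγS binding was measured. Emax is the maximal percent stimulation. EC50 is the concentration giving 50% of Emax. EC50 was not calculated when Emax was 30% or lower.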

[6] = target: T1, Delta-type opioid receptor; test: Antagonist activity against human delta opioid receptor expressed in CHO cells assessed as inhibition of SNC80-stimulated [35S]GTP-gamma-S binding; type: functional, cell-based; procedure, shortened: as §1
Mu-type opioid receptor [7] = target: T3, Mu-type opioid receptor (Homo sapiens, UniProt P35372); test: Displacement of [3H]DAMGO from human mu opioid receptor expressed in CHO cells; type: cell-based
T3 sequence (P35372 whole entry): as the sequence (P35372 whole entry, looked up) above
Procedure, shortened: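 Competition binding run on membranes prepared from CHO cells that stably express the human mu receptor.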

Mu-type opioid receptor [8] = target: T3, Mu-type opioid receptor; test: Antagonist activity against human mu opioid receptor expressed in CHO cells assessed as inhibition of DAMGO-stimulated [35S]GTP-gamma-S binding; type: functional, cell-based; procedure, shortened: as §1
Mu-type opioid receptor [9] = target: T3, Mu-type opioid receptor; test: Agonist activity at human mu opioid receptor expressed in CHO cells assessed as stimulation of [35S]GTP-gamma-S binding; type: functional, cell-based; procedure, shortened: as §2
[10] = target: T2, Kappa-type opioid receptor; test: Displacement of [3H]U-69593 from human kappa opioid receptor expressed in CHO cells; type: cell-based
[11] = target: T2, Kappa-type opioid receptor; test: Agonist activity at human kappa opioid receptor expressed in CHO cells assessed as stimulation of [35S]GTPgammaS binding; type: functional, cell-based; procedure, shortened: as §2

SMILES	Ratio Ki [1]	Ki [2] [nM]	IC50 [3]	Imax [3]	inhibition [4] [%]	Activity [5]	Emax [5] [%]	IC50 [6] [nM]	Imax [6] [%]	Ki (Mu-type opioid receptor [7]) [nM]	IC50 (Mu-type opioid receptor [8]) [nM]	Imax (Mu-type opioid receptor [8]) [%]	EC50 (Mu-type opioid receptor [9]) [nM]	Emax (Mu-type opioid receptor [9]) [%]	Ki [10] [nM]	Activity [3]	Ki [4] [nM]	EC50 [11] [nM]	Emax [11] [%]	EC50 [5] [nM]
Cc1cc(O)cc(C)c1C[C@H](N)C(=O)N1Cc2ccccc2C[C@H]1C(=O)NCCC(=O)O (H-[Dmt]-[Tic]-[βAla]-OH)	262	4.2	Not Active	inactive	62	inactive	0.95	10	93											
Cc1cc(O)cc(C)c1C[C@H](N)C(=O)N1Cc2ccccc2C[C@H]1C(=O)NCCC(=O)Oc1ccc2c(c1)[C@@]13CCCC[C@H]1[C@@H](C2)N(CC1CCC1)CC3		1.5					18	3.9	84	0.69	97	47	8.9	79	0.28	inactive	0.28	6	130	2.8
